Measurements reported in ChEMBL document CHEMBL3396951, “Design, synthesis and SAR studies of GABA uptake inhibitors derived from 2-substituted pyrrolidine-2-yl-acetic acids” (Bioorg Med Chem, 2015).

Legend:
[1] = molecular target: T1, Sodium- and chloride-dependent GABA transporter 1 (Mus musculus, UniProt P31648); test: Inhibition of mouse GAT1 expressed in HEK293 cells by [3H]GABA uptake assay; assay type: cell-based
[2] = molecular target: T2, GABA transporter 2 (Mus musculus) (UniProt P31651); test: Inhibition of mouse GAT2 expressed in HEK293 cells assessed as remaining [3H]GABA uptake at 1 mM by [3H]GABA uptake assay; assay type: cell-based
T2 sequence (whole entry): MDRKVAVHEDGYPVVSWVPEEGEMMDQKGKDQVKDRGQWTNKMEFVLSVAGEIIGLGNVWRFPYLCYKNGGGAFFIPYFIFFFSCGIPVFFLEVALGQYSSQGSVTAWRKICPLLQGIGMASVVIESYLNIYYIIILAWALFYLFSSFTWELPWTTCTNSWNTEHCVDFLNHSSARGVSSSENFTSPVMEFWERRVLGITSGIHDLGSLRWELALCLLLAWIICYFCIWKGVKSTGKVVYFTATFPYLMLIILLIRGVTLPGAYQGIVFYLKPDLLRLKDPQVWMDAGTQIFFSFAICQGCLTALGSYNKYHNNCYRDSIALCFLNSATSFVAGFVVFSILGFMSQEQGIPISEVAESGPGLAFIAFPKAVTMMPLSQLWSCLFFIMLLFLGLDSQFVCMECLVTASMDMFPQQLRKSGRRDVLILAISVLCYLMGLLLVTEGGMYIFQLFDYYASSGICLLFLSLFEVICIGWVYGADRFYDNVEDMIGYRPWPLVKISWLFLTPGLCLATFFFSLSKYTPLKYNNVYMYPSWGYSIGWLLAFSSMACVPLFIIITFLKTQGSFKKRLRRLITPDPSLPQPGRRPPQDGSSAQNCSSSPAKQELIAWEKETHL
Method in brief: (§1)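 Radioactive [3H]GABA uptake run in HEK293 cells expressing mGAT1–4 with 1 mM test substance. Readout is % remaining uptake relative to an inhibitor-free control.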

GABA transporter 3 = molecular target: T3, GABA transporter 3 (Mus musculus, UniProt P31649); test: Inhibition of mouse GAT3 expressed in HEK293 cells by [3H]GABA uptake assay; assay type: cell-based
T3 sequence (P31649 whole entry): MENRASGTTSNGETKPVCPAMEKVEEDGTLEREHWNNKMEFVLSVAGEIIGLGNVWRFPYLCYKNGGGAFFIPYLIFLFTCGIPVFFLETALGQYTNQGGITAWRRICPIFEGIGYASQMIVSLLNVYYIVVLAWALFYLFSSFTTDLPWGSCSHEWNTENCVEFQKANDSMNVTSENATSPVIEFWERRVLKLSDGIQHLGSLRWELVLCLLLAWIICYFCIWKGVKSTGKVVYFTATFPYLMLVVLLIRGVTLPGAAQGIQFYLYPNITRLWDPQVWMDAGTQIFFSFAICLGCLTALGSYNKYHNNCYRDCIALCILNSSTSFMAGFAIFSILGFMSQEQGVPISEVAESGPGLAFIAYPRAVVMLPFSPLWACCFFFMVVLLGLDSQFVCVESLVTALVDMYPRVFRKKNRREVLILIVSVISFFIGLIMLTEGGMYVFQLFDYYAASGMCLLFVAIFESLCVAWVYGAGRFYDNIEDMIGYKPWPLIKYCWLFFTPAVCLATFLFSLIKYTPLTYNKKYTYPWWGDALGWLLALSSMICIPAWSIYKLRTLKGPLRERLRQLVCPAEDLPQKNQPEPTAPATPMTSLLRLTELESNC

GABA transporter 4 = molecular target: T4, GABA transporter 4 (Mus musculus, UniProt P31650); test: Inhibition of mouse GAT4 expressed in HEK293 cells by [3H]GABA uptake assay; assay type: cell-based
T4 sequence (P31650 whole entry): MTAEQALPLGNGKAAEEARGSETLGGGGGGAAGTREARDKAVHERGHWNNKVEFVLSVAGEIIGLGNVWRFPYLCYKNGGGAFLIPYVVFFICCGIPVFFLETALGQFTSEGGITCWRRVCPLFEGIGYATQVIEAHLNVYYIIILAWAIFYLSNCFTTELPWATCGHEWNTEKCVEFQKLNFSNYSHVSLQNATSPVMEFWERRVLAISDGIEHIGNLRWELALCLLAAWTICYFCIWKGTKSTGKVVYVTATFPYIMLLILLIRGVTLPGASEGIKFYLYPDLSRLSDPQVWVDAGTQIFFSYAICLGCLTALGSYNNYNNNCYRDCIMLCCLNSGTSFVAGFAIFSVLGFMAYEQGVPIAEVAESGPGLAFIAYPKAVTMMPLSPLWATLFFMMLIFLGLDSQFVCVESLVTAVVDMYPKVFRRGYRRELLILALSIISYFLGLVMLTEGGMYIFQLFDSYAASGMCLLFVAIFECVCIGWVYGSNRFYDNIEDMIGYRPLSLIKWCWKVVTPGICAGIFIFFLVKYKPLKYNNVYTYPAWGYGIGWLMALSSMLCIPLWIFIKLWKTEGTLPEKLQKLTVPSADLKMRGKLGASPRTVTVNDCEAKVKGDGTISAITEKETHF

[3] = molecular target: Sodium- and chloride-dependent GABA transporter 1 (Mus musculus) (UniProt P31648); test: Inhibition of mouse GAT1 expressed in HEK293 cells assessed as remaining [3H]GABA uptake at 1 mM by [3H]GABA uptake assay; assay type: cell-based; method in brief: as §1
[4] = molecular target: T5, GABA transporter 3 (Mus musculus) (UniProt P31649); test: Inhibition of mouse GAT3 expressed in HEK293 cells assessed as remaining [3H]GABA uptake at 1 mM by [3H]GABA uptake assay; assay type: cell-based; method in brief: as §1
T5 sequence (whole entry): T3 sequence (P31649 whole entry)

[5] = molecular target: T6, GABA transporter 4 (Mus musculus) (UniProt P31650); test: Inhibition of mouse GAT4 expressed in HEK293 cells assessed as remaining [3H]GABA uptake at 1 mM by [3H]GABA uptake assay; assay type: cell-based; method in brief: as §1
T6 sequence (whole entry): T4 sequence (P31650 whole entry)

GABA transporter 2 = molecular target: T7, GABA transporter 2 (Mus musculus, UniProt P31651); test: Inhibition of mouse GAT2 expressed in HEK293 cells by [3H]GABA uptake assay; assay type: cell-based
T7 sequence (P31651 whole entry): T2 sequence (whole entry)
Method in brief: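 [3H]GABA uptake inhibition in HEK293 cells expressing mGAT1–4 or hGAT-1, reported as pIC50 (mean ± SEM, n = 3 independent experiments). The hGAT-1 assay matched the mGAT1 assay except that HEK293 […] expressing hGAT-1 was used.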

Mus musculus = species: Mus musculus; test: Selectivity for mouse GAT1 over mouse GAT4
[6] = molecular target: T8, Sodium- and chloride-dependent GABA transporter 1 (Homo sapiens, UniProt P30531); test: Inhibition of human GAT1 expressed in HEK293 cells by [3H]GABA uptake assay; assay type: cell-based
T8 sequence (P30531 whole entry): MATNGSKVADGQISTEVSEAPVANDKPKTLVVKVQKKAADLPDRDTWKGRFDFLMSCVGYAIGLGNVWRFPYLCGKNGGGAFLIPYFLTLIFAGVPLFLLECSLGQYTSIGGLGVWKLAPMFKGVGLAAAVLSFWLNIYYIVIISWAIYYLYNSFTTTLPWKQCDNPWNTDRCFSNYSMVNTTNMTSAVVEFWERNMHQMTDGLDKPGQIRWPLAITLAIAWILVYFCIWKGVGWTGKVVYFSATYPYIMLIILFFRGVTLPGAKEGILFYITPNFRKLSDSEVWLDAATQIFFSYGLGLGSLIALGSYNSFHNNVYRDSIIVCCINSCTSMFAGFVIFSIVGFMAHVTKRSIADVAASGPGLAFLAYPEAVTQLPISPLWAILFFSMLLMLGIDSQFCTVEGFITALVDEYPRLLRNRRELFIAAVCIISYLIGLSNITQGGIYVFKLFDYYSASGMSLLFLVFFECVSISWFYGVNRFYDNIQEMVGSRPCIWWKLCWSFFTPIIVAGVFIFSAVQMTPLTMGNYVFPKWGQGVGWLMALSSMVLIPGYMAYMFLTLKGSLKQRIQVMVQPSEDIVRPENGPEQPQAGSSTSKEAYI

[7] = molecular target: T8, Sodium- and chloride-dependent GABA transporter 1; test: Binding affinity to human GAT1 expressed in HEK293 cells using NO71156 as unlabelled marker by LC-ESI-MS-MS based competitive MS binding assay; assay type: cell-based
Method in brief: (§2)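 Competitive MS Binding Assay using membrane preparations from HEK293 cells expressing the transporter. hGAT-1 membranes were prepared the same way as mGAT1 membranes. Affinity reported as pKi ± SEM from three independent experiments.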

[8] = molecular target: T1, Sodium- and chloride-dependent GABA transporter 1; test: Binding affinity to mouse GAT1 expressed in HEK293 cells using NO71156 as unlabelled marker by LC-ESI-MS-MS based competitive MS binding assay; assay type: cell-based; method in brief: as §2
[9] = molecular target: T2, GABA transporter 2 (Mus musculus); test: Inhibition of mouse GAT2 expressed in HEK293 cells assessed as remaining [3H]GABA uptake at 100 uM by [3H]GABA uptake assay; assay type: cell-based
Method in brief: (§3)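 Transfected HEK293 cells (mGAT1–4) tested for [3H]GABA uptake at 100 µM test substance. Remaining uptake is expressed against a control without inhibitor.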

[10] = molecular target: T5, GABA transporter 3 (Mus musculus); test: Inhibition of mouse GAT3 expressed in HEK293 cells assessed as remaining [3H]GABA uptake at 100 uM by [3H]GABA uptake assay; assay type: cell-based; method in brief: as §3
[11] = molecular target: T6, GABA transporter 4 (Mus musculus); test: Inhibition of mouse GAT4 expressed in HEK293 cells assessed as remaining [3H]GABA uptake at 100 uM by [3H]GABA uptake assay; assay type: cell-based; method in brief: as §3

Row | IC50 [1] | Activity [2] | IC50 (GABA transporter 3) | IC50 (GABA transporter 4) | Activity [3] | other results | SMILES
1 | 240 µM | 81% | 339 µM | 1120 µM | – | – | O=C(O)C[C@H]1CCCN1
2 | 407 µM | 77% | 141 µM | 309 µM | – | – | O=C(O)C[C@@H]1CCCN1
3 | – | 59% | 309 µM | 339 µM | 83% | – | CC(C(=O)O)[C@H]1CCCN1 (mixture of isomers)
4 | – | 82% | – | – | 78% | Activity [4]: 78%; Activity [5]: 95% | CCC(C(=O)O)[C@H]1CCCN1 (mixture of isomers)
5 | 1000 µM | – | 36.3 µM | 14.1 µM | – | IC50 (GABA transporter 2): 170 µM; Selectivity ratio (Mus musculus): > 71 | O=C(O)[C@H](O)[C@H]1CCCN1 (racemic)
6 | – | 95% | 269 µM | – | 53% | Activity [5]: 61% | O=C(O)[C@@H](O)[C@H]1CCCN1 (racemic)
7 | 123 µM | – | 26.9 µM | 21.4 µM | – | IC50 (GABA transporter 2): 158 µM | N[C@@H](C(=O)O)[C@H]1CCCN1 (racemic)
8 | – | 52% | – | 372 µM | 1% | Activity [4]: 59% | N[C@H](C(=O)O)[C@H]1CCCN1 (racemic)
9 | 25.1 µM | – | – | – | – | IC50 [6]: 13.8 µM; Ki [7]: 3.98 µM; Ki [8]: 3.89 µM; Activity [9]: 89%; Activity [10]: 97%; Activity [11]: 59% | O=C(O)[C@H](O)[C@H]1CCCN1CCC=C(c1ccccc1)c1ccccc1 (racemic)
10 | 2.29 µM | – | 100 µM | – | – | IC50 [6]: 1.91 µM; Ki [7]: 0.214 µM; Ki [8]: 0.145 µM; Activity [9]: 60%; Activity [11]: 55% | O=C(O)[C@@H](O)[C@H]1CCCN1CCC=C(c1ccccc1)c1ccccc1 (racemic)
